In ChEMBL document CHEMBL4411292, “Boronate, trifluoroborate, sulfone, sulfinate and sulfonate congeners of oseltamivir carboxylic acid: Synthesis and anti-influenza activity” (Eur J Med Chem, 2019):
Calls of active or inactive are those of the source. The rule behind the calls is not given here.

Legend:
[1] = tested on: Influenza A virus; test: Antiviral activity against Influenza A virus (A/WSN/1933(H1N1)) infected in MDCK cells assessed as reduction in virus-induced cytopathic effect after 48 hrs by CellTiter 96 aqueous non-radioactive cell proliferation assay; format: functional, organism-based
Outline: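 MDCK cells (DMEM with 10% FBS, 37 °C, 5% CO2) were seeded at 1 × 10^5 cells/mL and infected with 100 TCID50 of A/WSN/33 premixed with inhibitor at varied concentrations. Incubation was 48 h at 37 °C, 5.0% CO2. Viability was read with CellTiter 96 AQueous reagent (15 min, A490). EC50 was fitted from % CPE vs concentration, as mean ± SD of three experiments.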

[2] = molecular target: Neuraminidase (Influenza A virus (A/Puerto Rico/8/1934(H1N1))) (UniProt P03468); test: Irreversible inhibition of influenza A virus (A/WSN/1933(H1N1)) neuraminidase using MUNANA as fluorogenic substrate preincubated up to 48 hrs followed by substrate addition and measured after 15 mins by fluorometric assay
[3] = Cytotoxicity against MDCK cells assessed as reduction in cell viability after 48 hrs by CellTiter 96 aqueous non-radioactive cell proliferation assay; format: cell-based, Canis lupus familiaris; settings: dog
Outline: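 Uninfected MDCK cells at 1 × 10^5 cells/mL were exposed to inhibitor at varied concentrations for 48 h at 37 °C, 5.0% CO2. Viability was read with CellTiter 96 AQueous reagent (15 min, absorbance at 490 nm). CC50 was derived by curve fitting as for EC50.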

Sequence of Neuraminidase (Influenza A virus (A/Puerto Rico/8/1934(H1N1))) (P03468 whole entry): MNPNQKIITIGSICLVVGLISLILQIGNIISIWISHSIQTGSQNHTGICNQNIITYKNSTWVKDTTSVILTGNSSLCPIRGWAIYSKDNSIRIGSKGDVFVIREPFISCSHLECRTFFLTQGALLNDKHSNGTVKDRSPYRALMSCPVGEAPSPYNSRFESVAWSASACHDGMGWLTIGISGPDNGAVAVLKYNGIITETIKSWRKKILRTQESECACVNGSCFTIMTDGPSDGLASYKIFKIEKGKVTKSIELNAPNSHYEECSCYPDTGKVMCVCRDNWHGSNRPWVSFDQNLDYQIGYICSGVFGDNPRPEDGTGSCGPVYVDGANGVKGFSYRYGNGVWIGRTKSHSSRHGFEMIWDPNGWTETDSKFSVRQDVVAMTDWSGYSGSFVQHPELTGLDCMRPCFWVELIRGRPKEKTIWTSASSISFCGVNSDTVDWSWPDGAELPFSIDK

Row | Structure (SMILES) | EC50 [1] | inhibition [2] | CC50 at 48 h [3]
1 | CCC(CC)O[C@@H]1C=C(C(=O)O)C[C@H](N)[C@H]1NC(C)=O [OSELTAMIVIR CARBOXYLATE] | 28 nM |  | 
2 | CCC(CC)O[C@@H]1C=C([B-](F)(F)F)C[C@H](NC(=N)N)[C@H]1NC(C)=O | 270 nM | inactive | 
3 | CCC(CC)O[C@@H]1C=C(S(C)(=O)=O)C[C@H](N)[C@H]1NC(C)=O | 1200 nM |  | 
4 | CCC(CC)O[C@@H]1C=C(C(=O)O)C[C@H](NC(=N)N)[C@H]1NC(C)=O | 14 nM |  | 
5 | CCCCOS(=O)(=O)C1=C[C@@H](OC(CC)CC)[C@H](NC(C)=O)[C@@H](N)C1 | 190 nM |  | 
6 | CCC(CC)O[C@@H]1C=C(S(=O)(=O)CCc2ccncc2)C[C@H](NC(=N)N)[C@H]1NC(C)=O | 100 nM |  | > 100000 nM
7 | CCC(CC)O[C@@H]1C=C([S+]([O-])O)C[C@H](NC(=N)N)[C@H]1NC(C)=O (stereo not given in full) | 7.8 nM |  | > 100000 nM
8 | CCC(CC)O[C@@H]1C=C(S(=O)(=O)O)C[C@H](NC(=N)N)[C@H]1NC(C)=O | 2.2 nM |  | > 100000 nM
9 | CCC(CC)O[C@@H]1C=C(S(=O)(=O)OCCCc2ccccc2)C[C@H](NC(=N)N)[C@H]1NC(C)=O | 24 nM |  | > 100000 nM
10 | CCC(CC)O[C@@H]1C=C(S(=O)(=O)O)C[C@H](N)[C@H]1NC(C)=O | 14 nM |  | > 100000 nM
11 | CCC(CC)O[C@@H]1C=C([S+]([O-])O)C[C@H](N)[C@H]1NC(C)=O (stereo not given in full) | 48 nM |  | > 100000 nM
12 | CCC(CC)O[C@@H]1C=C(S(=O)(=O)OCCCc2ccccc2)C[C@H](N)[C@H]1NC(C)=O | 280 nM |  | 
13 | CCC(CC)O[C@@H]1C=C(B(O)O)C[C@H](N)[C@H]1NC(C)=O | 1700 nM | inactive | 
14 | CCC(CC)O[C@@H]1C=C(B(O)O)C[C@H](NC(=N)N)[C@H]1NC(C)=O | 580 nM | inactive | 
15 | CCC(CC)O[C@@H]1C=C([B-](F)(F)F)C[C@H](N)[C@H]1NC(C)=O | 860 nM | inactive | 
16 | CCC(CC)O[C@@H]1C=C(S(=O)(=O)CCc2ccncc2)C[C@H](N)[C@H]1NC(C)=O | 1500 nM |  | 
17 | CCC(CC)O[C@@H]1C=C(S(C)(=O)=O)C[C@H](NC(=N)N)[C@H]1NC(C)=O | 46 nM |  | > 100000 nM
18 | CCCCOS(=O)(=O)C1=C[C@@H](OC(CC)CC)[C@H](NC(C)=O)[C@@H](NC(=N)N)C1 | 31 nM |  | > 100000 nM
